The list is not random: actives were taken first. Their share in the collection is about 4%.
DAGLB inhibitor = DAGLB lipase inhibitors, primary screen, biochemical, fluorescence, HTS; HEK293T DAGLB membrane lysate, EnzChek fluorogenic substrate; inhibition, % at 5.17 µM; AID 504411, 2011; 340,000 tested, 0.059% active; Diacylglycerol lipase-beta (Homo sapiens), Q8NCG7; in the data active = inhibition above about 34%;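 note: 0% = enzyme with vehicle and 100% = wells lacking enzyme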
Target sequence (Q8NCG7 whole entry, looked up): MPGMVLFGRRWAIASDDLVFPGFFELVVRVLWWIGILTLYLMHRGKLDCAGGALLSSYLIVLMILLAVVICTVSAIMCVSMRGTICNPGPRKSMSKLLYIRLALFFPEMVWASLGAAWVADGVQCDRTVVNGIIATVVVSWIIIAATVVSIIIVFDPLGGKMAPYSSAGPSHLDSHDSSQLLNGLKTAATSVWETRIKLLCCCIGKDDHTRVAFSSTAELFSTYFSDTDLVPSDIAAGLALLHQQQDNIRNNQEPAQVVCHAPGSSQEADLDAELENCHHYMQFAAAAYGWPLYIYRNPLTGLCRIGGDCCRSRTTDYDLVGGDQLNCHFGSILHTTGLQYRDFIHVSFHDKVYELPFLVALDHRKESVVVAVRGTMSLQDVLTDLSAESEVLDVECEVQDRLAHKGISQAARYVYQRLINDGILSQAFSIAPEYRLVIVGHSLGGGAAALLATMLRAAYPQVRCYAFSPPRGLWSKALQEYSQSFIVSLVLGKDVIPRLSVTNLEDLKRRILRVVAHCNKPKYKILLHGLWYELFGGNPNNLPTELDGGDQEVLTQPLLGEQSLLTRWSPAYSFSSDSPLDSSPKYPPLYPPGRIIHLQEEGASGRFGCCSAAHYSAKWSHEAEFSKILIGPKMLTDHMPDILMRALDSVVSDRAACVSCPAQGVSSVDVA
MPTP inh = mitochondrial permeability transition pore inhibitors, primary screen, biochemical, isolated mouse mitochondria, absorbance | AID 602449, 2012 | Ca2+ swelling absorbance, 30 min | 360,000 tested, 1.4% active | inhibition, % at 10 µM;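 active = inhibition of 50% or more, scaled per plate between neutral and stimulator controls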;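 note: 0% = DMSO wells given calcium and 100% = 1 mM EGTA wells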
TAAR1 antag = human TAAR1 antagonists, primary screen, Fluo-8 calcium fluorescence, CHO RD-HGA16 cells; Trace amine-associated receptor 1 (Homo sapiens), Q96RJ0; antagonist; inhibition, % at 3 µM; 360,000 tested, 1.5% active; AID 624466, 2012;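 active = inhibition above a per-plate cutoff, the mean inhibition of test compounds on that plate plus 3 SD, cut at about 49% in these data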;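 note: 0% = DMSO plus EC80 beta-PEA response and 100% = DMSO alone without agonist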
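Test system: hTAAR1-expressing CHO RD-HGA16 cells, Gα16-coupled; Probe or stimulus: EC80 β-phenethylamine stimulus; Compound dosing: single nominal final test compound concentration of 3 µM; Timing: 140 s kinetic read after compound, 140 s after agonist; Signal: Fluo-8 calcium-sensitive fluorescence; Measure: % inhibition of agonist calcium response; Controls: DMSO and EC80 PEA controls.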
TAAR1 ag = human TAAR1 agonists, primary screen, Fluo-8 calcium fluorescence, CHO RD-HGA16 cells | vehicle wells 0%, saturating PEA agonist 100% | activation, % at 3 µM | 360,000 tested, 0.99% active;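 active = activation above the mean activation of all test compounds in the run plus 3 SD, cut at about 38% in these data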
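Signal – calcium-sensitive Fluo-8 signal, excitation 470-495, emission 515-575 nm · System – RD-HGA16 (CHO) cells co-expressing Gα16 and hTAAR1 · Incubation – 17-24 h seeding, 75 min 37 °C dye, 30 min RT · Compound dosing – 3 µM single concentration · Repeats – no replicates (n 1)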
GPR7 antagonist = GPR7 receptor antagonists, primary screen, cell-based, fluorescence, single concentration; Neuropeptides B/W receptor type 1 (Homo sapiens), P48145; 290,000 tested, 1.1% active; AID 1861, 2009; inhibition, % at 4.4 µM; GPR7-expressing cells, fluorescence antagonist assay; in the data active = inhibition above about 16%, passing the limit was not always enough;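 note: cells stimulated with the agonist NPW; 0% = agonist with vehicle and 100% = vehicle without agonist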
An asterisk follows results filed as active; i = inactive; . = no result shown.

SMILES | DAGLB inhibitor | MPTP inh | TAAR1 antag | TAAR1 ag | GPR7 antagonist
COc1c(C)cc(C(O)c2ncc(-c3ccccc3)[nH]2)cc1C (centres undefined) | . | 1 | -21 | 5 | .
COc1ccc(C(=O)CSc2nc3ccccc3n2CC(=O)c2ccccc2)cc1 | 4 | 1 | 59* | 19 | 18
CCN(c1cccc(C)c1)S(=O)(=O)c1ccc2c3c(cccc13)C(=O)N2 | -1 | -8 | 54* | 10 | -15
COc1cc(C=C2C(=O)C=CC2=O)ccc1O | . | 8 | 37 | 43* | .
COc1ccc(/C=N/NC(=O)c2c(-c3ccccc3)noc2C)cc1 | 2 | -1 | 15 | -1 | -5
CC(=O)[C@@]1(O)CC[C@H]2[C@@H]3CCC4=CC(=O)CC[C@]4(C)[C@H]3[C@@H](O)C[C@@]21C | 5 | 1 | -22 | 2 | -6
CCOC(=O)[C@]12CCCC=C1N(CCc1ccc(OC)c(OC)c1)C(=O)[C@H](CC(=O)NCCc1ccccc1OC)C2 | . | -2 | 3 | 46* | .
CCOC(=O)C1(C)CCN1C(=O)c1ccc(OC)c(C(F)(F)F)c1 (centres undefined) | . | -1 | -3 | 0 | .
COc1cc(C(=O)Nc2nccs2)c(Br)c(OC)c1OC | 0 | 0 | 51* | 16 | -13
COC(=O)C1=C(C)N(Cc2ccccc2)C(=NCc2ccccc2)N[C@H]1c1ccccc1 | -1 | 1 | 22 | 16 | .
CSc1nsc(/C=C/Nc2ccc(Cl)cc2)c1C#N | -1 | 2 | 19 | 1 | -1
CCCn1cc(CCC(=O)Nc2ccc(Oc3cccnc3)cc2)c2ccccc21 | . | . | 29 | -2 | .
COc1cc2ccc(-c3ccc4ccccc4n3)cc2cc1OC | -7 | 1 | 58* | 10 | .
COC(=O)C1=C(C)N(C)C(=NCC2CC2)NC1c1ccc(Cl)cc1 (centres undefined) | . | . | -6 | 0 | .
CC(C)c1ccc(OCC(O)CNC(C)c2ccccc2)cc1 (centres undefined) | -1 | 2 | -4 | 57* | 8
COC(=O)c1sc(-c2ccc(C(C)(C)C)cc2)cc1NC(=O)COCC(=O)O | . | 6 | 50* | 9 | -17
O=C1CCCN1CCCNc1nc(NCc2ccccc2)nc2ccsc12 | . | 2 | 105* | 129* | .
Cc1ccc(S(=O)(=O)N(C)C)cc1NC(=S)NCCCn1ccnc1 | -2 | -1 | 18 | 3 | -9
O=C(O)c1cc(-c2ccc(Br)s2)nc2ccccc12 | 0 | 0 | -16 | -2 | -8
Fc1ccc2nc(-c3ccc(CN4CCC5(CC4)CNc4ccccc45)cc3)c(-c3ccccc3)nc2c1 | . | . | -21 | -3 | .
CCC(=O)N(CCC(c1ccco1)c1ccccc1OC)Cc1cccs1 (centres undefined) | 0 | 9 | 9 | 5 | 19*
COc1cccc(-c2ncn(CCc3ccccc3OC)c2C(C)C)c1 | . | 11 | 22 | 20 | .
CCCCc1c(-c2ccc(OC)cc2)ncn1CCc1ccccc1OC | . | 44 | 50* | 24 | .
OC(c1cccc(CN2CCCCC2)c1)c1ncc(-c2cccc(C(F)(F)F)c2)[nH]1 (centres undefined) | . | -1 | -12 | 16 | .
COC(=O)c1c(-c2ccc(Br)cc2)csc1NC(=O)Cc1ccc(OC)c(OC)c1 | -6 | 3 | 42 | 8 | 13
SMILES | DAGLB inhibitor | MPTP inh | TAAR1 antag | TAAR1 ag | GPR7 antagonist
CCc1cc(-c2cnnn2Cc2ccccc2)ccc1-c1cn(CC(C)C)nn1 | -3 | 1 | 33 | 2 | .
COc1ccc(C(C)=NOC(=O)c2c(-c3ccccc3Cl)noc2C)cc1CN1CCOCC1 | -5 | 0 | 3 | 1 | .
COc1cc(NS(=O)(=O)c2ccc(C)cc2)c2c(c1N)C(=O)c1ccccc1C2=O | 11 | 10 | 5 | 0 | .
C[C@]1(CC/C(=C/CO)CO)[C@H](C=O)CC[C@@]23COC(=O)C2=CCC[C@@H]31 | . | 2 | -4 | 1 | .
O=C1OCC/C1=C1/NCCNC1=O | -2 | 0 | -3 | 0 | .
O=C(O)CCN1C(=O)c2ccccc2C1=O | 1 | -1 | 2 | 0 | 18*
Cc1cccc(C)c1NC(=O)C1C(c2ccc3c(c2)OCO3)=Nc2ccccc2N1C(=O)c1cccc2ccccc12 (centres undefined) | . | 3 | -2 | 3 | .
COc1ccc(S(=O)(=O)N2CCCCC2)cc1NC(=O)CN(Cc1ccco1)Cc1ccco1 | -5 | -2 | 64* | 17 | .
COc1ccc(NC(=O)c2cc(-c3ccncc3)nc3ccc(Br)cc23)cc1OC | 2 | 0 | 53* | 15 | -2
CC(C)[C@H](NC(=O)OCc1ccccc1)C(=O)OCc1cc(=O)oc2cc(O)ccc12 | -1 | -1 | 54* | 5 | -5
COC(=O)c1ccc(CSc2nnc(C)s2)cc1 | 2 | -1 | -20 | 5 | 8
Cc1ccccc1OCC(=O)N1N=C(C(F)(F)F)CC1(O)C(C)(C)C (centres undefined) | -3 | 17 | 6 | 11 | -12
CC(C)(C)C(=O)Nc1nc2ccc(S(C)(=O)=O)cc2s1 | 1 | 0 | 3 | 0 | -2
COc1ccc(Br)c(C(=O)OCC(=O)NC2CCCCCCC2)c1 | -10 | 1 | 17 | 1 | .
CCN(CC)c1ccc(/C=C(/C#N)C(=O)NCc2ccccc2)o1 | -27 | 2 | 54* | 54* | -1
CC(C)c1ccccc1NC(=O)COC(=O)c1c2c(nc3ccccc13)CCN(Cc1ccccc1)C2 | -24 | 9 | 59* | 12 | 5
CCOC(=O)c1c(-c2ccccc2)csc1NC(=O)CSc1nc(C)cc(C)n1 | -7 | 12 | 23 | 2 | 8
Cc1ccc(O)c(-c2cc(C(=O)Nc3ccc(S(=O)(=O)N4CC(C)OC(C)C4)cc3)[nH]n2)c1 (centres undefined) | 2 | 48 | 8 | 18 | -4
Fc1cccc(Cc2c(-c3ccc(Cl)cc3)nc3c(Cl)cc(C(F)(F)F)cn23)c1 | . | 2 | 3 | -2 | .
COc1cc(-c2cc(C(=O)N3CCN(c4ccccn4)CC3)c3ccccc3n2)cc(OC)c1OC | 3 | 0 | 50* | 16 | 3
COc1ccccc1CNC(=O)COc1ccccc1C(=O)c1cnn(-c2ccccc2)c1 | -2 | -1 | 57* | 6 | .
O=C(NCCc1cccs1)C1CC(c2cccc([N+](=O)[O-])c2)=NO1 (centres undefined) | -1 | 0 | 49* | 32 | -5
O=C(/C=C\c1ccco1)Nc1nc(-c2ccc3ccccc3c2)cs1 | -1 | 4 | 49* | 9 | -1

Screens as filed in PubChem BioAssay.
